According to ChEMBL document CHEMBL1123488, “Agents for the treatment of brain edema. 2. [(2,3,9,9a-Tetrahydro-3-oxo-9a-substituted-1H-fluoren-7-yl)oxy]+ ++alkanoi c acids and some of their analogues” (J Med Chem, 1986):
Several values for one entry are separate records, joined by “and”; a condition that tells them apart may be missing. Identical values can stand only once.

Experiments:
Felis catus [1] = species on record: Felis catus; assay: Compound was tested for inhibition of chloride ion uptake in cat cerebrocortical slices at concentration of (10e-7) M; format: functional
Procedure, shortened: (§1)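 Slices were incubated 60 min at 22 °C in 27 mM K+ medium with 5 mM HCO3- added for the last 40 min, with the compound present throughout. Slices were then filtered off, reweighed and homogenized (10% w/v) in 1 N perchloric acid. The supernatant was assayed for electrolytes, expressed as µmol/g initial wet weight. Two-tailed t-test versus 27 K + HCO3-.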

Cavia porcellus [2] = species on record: Cavia porcellus; assay: Compound was tested for inhibition of HCO3- dependent swelling of guinea pig cerebrocortical slices at concentration of (10e-9) M; format: functional
Procedure, shortened: (§2)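 Cerebrocortical slices were weighed and incubated in Warburg flasks at 22 °C in medium of KCl 27, NaCl 100, glucose 10 and KH2PO4 1.2 mmol/L (27 mM K+ HEPES). HCO3- (5 mM) was added from the side arm for the final 40 min, and the compound was present throughout the 60 min. Swelling = (final − initial wet weight)/initial wet weight × 100. Two-tailed t-test versus 27 K + HCO3-.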

Cavia porcellus [3] = species on record: Cavia porcellus; assay: Compound was tested for inhibition of sodium ion uptake in guinea pig cerebrocortical slices at concentration of (10e-12) M; format: functional
Felis catus [4] = species on record: Felis catus; assay: Compound was tested for inhibition of K+ ion uptake in cat cerebrocortical slices at concentration of (10e-9) M; format: functional; procedure, shortened: as §1
Rattus norvegicus [5] = species on record: Rattus norvegicus; assay: Compound was tested for inhibition of HCO3- dependent swelling of rat cerebrocortical slices at concentration of (10e-6) M; format: functional; procedure, shortened: as §2
Cavia porcellus [6] = species on record: Cavia porcellus; assay: Compound was tested for inhibition of chloride ion uptake in guinea pig cerebrocortical slices at concentration of (10e-11) M; format: functional; procedure, shortened: as §1
Rattus norvegicus [7] = species on record: Rattus norvegicus; assay: Compound was tested for inhibition of chloride ion uptake in rat cerebrocortical slices at concentration of (10e-8) M; format: functional; procedure, shortened: as §1
Felis catus [8] = species on record: Felis catus; assay: Compound was tested for inhibition of HCO3- dependent swelling of cat cerebrocortical slices at concentration of (10e-12) M; format: functional; procedure, shortened: as §2
Felis catus [9] = assay: In vivo activity in the acceleration-deceleration head injury assay at dose of 5 mg/kg; 7/22
Rattus norvegicus [10] = species on record: Rattus norvegicus; assay: Compound was tested for inhibition of potassium ion uptake in rat cerebrocortical slices at concentration of (10e-3) M; format: functional
Felis catus [11] = species on record: Felis catus; assay: Compound was tested for inhibition of K+ ion uptake in cat cerebrocortical slices at concentration of (10e-7) M; format: functional; procedure, shortened: as §1
Cavia porcellus [12] = species on record: Cavia porcellus; assay: Compound was tested for inhibition of chloride ion uptake in guinea pig cerebrocortical slices at concentration of (10e-9) M; format: functional; procedure, shortened: as §1
Felis catus [13] = assay: In vivo activity in the acceleration-deceleration head injury assay at dose of 10 mg/kg; 6/16
Rattus norvegicus [14] = species on record: Rattus norvegicus; assay: Compound was tested for inhibition of potassium ion uptake in rat cerebrocortical slices at concentration of (10e-4) M; format: functional
Felis catus [15] = species on record: Felis catus; assay: Compound was tested for inhibition of K+ ion uptake in cat cerebrocortical slices at concentration of (10e-10) M; format: functional; procedure, shortened: as §1
Felis catus [16] = species on record: Felis catus; assay: Compound was tested for inhibition of K+ ion uptake in cat cerebrocortical slices at concentration of (10e-8) M; format: functional; procedure, shortened: as §1
Felis catus [17] = assay: In vivo activity in the acceleration-deceleration head injury assay at dose of 1 mg/kg; 14/25
Rattus norvegicus [18] = species on record: Rattus norvegicus; assay: Compound was tested for inhibition of sodium ion uptake in rat cerebrocortical slices at concentration of (10e-4) M; format: functional
Rattus norvegicus [19] = species on record: Rattus norvegicus; assay: Compound was tested for inhibition of potassium ion uptake in rat cerebrocortical slices at concentration of (10e-6) M; format: functional
Felis catus [20] = species on record: Felis catus; assay: Compound was tested for inhibition of HCO3- dependent swelling of cat cerebrocortical slices at concentration of (10e-9) M; format: functional; procedure, shortened: as §2
Cavia porcellus [21] = species on record: Cavia porcellus; assay: Compound was tested for inhibition of sodium ion uptake in guinea pig cerebrocortical slices at concentration of (10e-10) M; format: functional
Cavia porcellus [22] = species on record: Cavia porcellus; assay: Compound was tested for inhibition of HCO3- dependent swelling of guinea pig cerebrocortical slices at concentration of (10e-10) M; format: functional; procedure, shortened: as §2
Felis catus [23] = species on record: Felis catus; assay: Compound was tested for inhibition of sodium ion uptake in cat cerebrocortical slices at concentration of (10e-12) M; format: functional
Felis catus [24] = species on record: Felis catus; assay: Compound was tested for inhibition of chloride ion uptake in cat cerebrocortical slices at concentration of (10e-11) M; format: functional; procedure, shortened: as §1
Cavia porcellus [25] = species on record: Cavia porcellus; assay: Compound was tested for inhibition of HCO3- dependent swelling of guinea pig cerebrocortical slices at concentration of (10e-7) M; format: functional; procedure, shortened: as §2
Cavia porcellus [26] = species on record: Cavia porcellus; assay: Compound was tested for inhibition of chloride ion uptake in guinea pig cerebrocortical slices at concentration of (10e-8) M; format: functional; procedure, shortened: as §1
Felis catus [27] = species on record: Felis catus; assay: Compound was tested for inhibition of chloride ion uptake in cat cerebrocortical slices at concentration of (10e-10) M; format: functional; procedure, shortened: as §1
Cavia porcellus [28] = species on record: Cavia porcellus; assay: Compound was tested for inhibition of chloride ion uptake in guinea pig cerebrocortical slices at concentration of (10e-10) M; format: functional; procedure, shortened: as §1
Felis catus [29] = species on record: Felis catus; assay: Compound was tested for inhibition of K+ ion uptake in cat cerebrocortical slices at concentration of (10e-12) M; format: functional; procedure, shortened: as §1
Cavia porcellus [30] = species on record: Cavia porcellus; assay: Compound was tested for inhibition of sodium ion uptake in guinea pig cerebrocortical slices at concentration of (10e-8) M; format: functional
Felis catus [31] = assay: In vivo activity in the acceleration-deceleration head injury assay at dose of 2.5 mg/kg; 8-19
Cavia porcellus [32] = species on record: Cavia porcellus; assay: Compound was tested for inhibition of chloride ion uptake in guinea pig cerebrocortical slices at concentration of (10e-12) M; format: functional; procedure, shortened: as §1
Felis catus [33] = species on record: Felis catus; assay: Compound was tested for inhibition of HCO3- dependent swelling of cat cerebrocortical slices at concentration of (10e-10) M; format: functional; procedure, shortened: as §2
Rattus norvegicus [34] = species on record: Rattus norvegicus; assay: Compound was tested for inhibition of chloride ion uptake in rat cerebrocortical slices at concentration of (10e-6) M; format: functional; procedure, shortened: as §1
Cavia porcellus [35] = species on record: Cavia porcellus; assay: Compound was tested for inhibition of chloride ion uptake in guinea pig cerebrocortical slices at concentration of (10e-6) M; format: functional; procedure, shortened: as §1
Rattus norvegicus [36] = assay: In vivo activity in the acceleration-deceleration head injury assay at dose of 10 mg/kg; format: functional
Procedure, shortened: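 Cat acceleration-deceleration head injury model. Drug given intravenously 20 min after the acceleration-deceleration event, before the hypoxemia period. Animals were matched in pairs by sex and run together; one was randomly assigned to drug, the other served as control. Deaths were counted over 24 h after trauma, excluding animals dying during the procedure or hypoxemia. Mortality was compared by χ² analysis.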

Rattus norvegicus [37] = species on record: Rattus norvegicus; assay: Compound was tested for inhibition of chloride ion uptake in rat cerebrocortical slices at concentration of (10e-3) M; format: functional; procedure, shortened: as §1
Cavia porcellus [38] = species on record: Cavia porcellus; assay: Compound was tested for inhibition of potassium ion uptake in guinea pig cerebrocortical slices at concentration of (10e-10) M; format: functional; procedure, shortened: as §1
Cavia porcellus [39] = species on record: Cavia porcellus; assay: Compound was tested for inhibition of HCO3- dependent swelling of guinea pig cerebrocortical slices at concentration of (10e-8) M; format: functional; procedure, shortened: as §2
Rattus norvegicus [40] = species on record: Rattus norvegicus; assay: Compound was tested for inhibition of sodium ion uptake in rat cerebrocortical slices at concentration of (10e-6) M; format: functional
Cavia porcellus [41] = species on record: Cavia porcellus; assay: Compound was tested for inhibition of potassium ion uptake in guinea pig cerebrocortical slices at concentration of (10e-12) M; format: functional; procedure, shortened: as §1
Cavia porcellus [42] = species on record: Cavia porcellus; assay: Compound was tested for inhibition of sodium ion uptake in guinea pig cerebrocortical slices at concentration of (10e-11) M; format: functional
Cavia porcellus [43] = species on record: Cavia porcellus; assay: Compound was tested for inhibition of chloride ion uptake in guinea pig cerebrocortical slices at concentration of (10e-7) M; format: functional; procedure, shortened: as §1

With `CCCC12CCC(=O)C=C1c1c(cc(OCC(=O)O)c(Cl)c1Cl)C2` (single isomer, unassigned; (+)) the Activity (Felis catus [1]) was 86.9, the Swelling (Cavia porcellus [2]) was 26.2% and the Activity (Cavia porcellus [3]) was 104.7. The Activity (Felis catus [4]) was 86, the Swelling (Rattus norvegicus [5]) was 22.7% and the Activity (Cavia porcellus [6]) was 94.8. The Activity (Rattus norvegicus [7]) was 101.4, the Swelling (Felis catus [8]) was 21.3% and the Deaths (Felis catus [9]) was 7. The Activity (Rattus norvegicus [10]) was 60.2, the Activity (Felis catus [11]) was 83.9 and the Activity (Cavia porcellus [12]) was 105.2. For the same compound, the Deaths (Felis catus [13]) was 6, the Activity (Rattus norvegicus [14]) was 73.7 and the Activity (Felis catus [15]) was 86.9. The Activity (Felis catus [16]) was 83.8, the Deaths (Felis catus [17]) was 14 and the Activity (Rattus norvegicus [18]) was 112.1. For the same compound, the Activity (Rattus norvegicus [19]) was 71.9, the Swelling (Felis catus [20]) was 18.3% and the Activity (Cavia porcellus [21]) was 108.3. For the same compound, the Swelling (Cavia porcellus [22]) was 26.8%, the Activity (Felis catus [23]) was 96.4 and the Activity (Felis catus [24]) was 87.9. For the same compound, the Swelling (Cavia porcellus [25]) was 26.4%, the Activity (Cavia porcellus [26]) was 103.8 and the Activity (Felis catus [27]) was 91.9. For the same compound, the Activity (Cavia porcellus [28]) was 101.4, the Activity (Felis catus [29]) was 90.9 and the Activity (Cavia porcellus [30]) was 108.6. The Deaths (Felis catus [31]) was 8, the Activity (Cavia porcellus [32]) was 100.5 and the Swelling (Felis catus [33]) was 19.5%. For the same compound, the Activity (Rattus norvegicus [34]) was 101.5, the Activity (Cavia porcellus [35]) was 103.8 and the Mortality (Rattus norvegicus [36]) was 37.5% and 79%. It also gave an Activity (Rattus norvegicus [37]) of 106.3, an Activity (Cavia porcellus [38]) of 101.3 and a Swelling (Cavia porcellus [39]) of 24.4%. For the same compound, the Activity (Rattus norvegicus [40]) was 127, the Activity (Cavia porcellus [41]) was 87.7 and the Activity (Cavia porcellus [42]) was 103.4. It also gave an Activity (Cavia porcellus [43]) of 115.4.
